Data set [1] deals with PBMC. Nature of the data set: Antagonist effect on LPS-induced IL6 production in human PBMC at 2 ug/mL. The data set is classed as functional, cell-based. In short, it runs like this: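 Human PBMC from healthy donor buffy coat, isolated on Ficoll (1.077 g/mL). Cultured at 1 × 10⁶ viable cells/well in RPMI-1640 with 10% FCS, penicillin/streptomycin and L-glutamine. Pre-incubated 90 min at 37 °C, 5% CO₂ with compound at final 0.02, 0.2, 2 or 20 µg/mL. E. coli LPS (055:B5) then added at 0.01 µg/mL. After 24 h, supernatant IL-6 measured by ELISA.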

Data set [2] concerns PBMC. Put plainly: Induction of IL6 production in human PBMC at 20 ug/ml relative to LPS. Type of data set: functional, cell-based. In a few lines: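 Human PBMC isolated on Ficoll from donor buffy coat. Cultured at 1 × 10⁶ viable cells/well in RPMI-1640 with 10% FCS and antibiotics. Incubated at 37 °C, 5% CO₂ with compound at final 20 µg/mL. Controls were medium alone and E. coli LPS (055:B5). Supernatant harvested at 24 h and IL-6 measured by ELISA; detection limit 10 pg/mL.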

In a further data set the test system is Limulus. Put plainly: Endotoxicity against horseshoe crab blood at 0.1 mg/mL by LAL chromogenic assay. The following applies: limulus polyphemus. The data set is classed as toxicity, organism-based. In short, it runs like this:
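LAL chromogenic endotoxin assay with compound at 0.1 mg/mL. Average of three independent experiments.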

For data set [3], the system named is Oryctolagus cuniculus. Put plainly: Induction of pyrogenicity in rabbit assessed as increase in temperature at 0.001 mg/kg, iv. The data set is classed as functional, organism-based. Set-up: dose 0.001 mg/kg. In a few lines:
(§1)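 Rabbit pyrogenicity test, iv injection, with water as control. Read-out is the summed temperature rise in three rabbits (°C), scored pass, inconclusive or fail.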

A further data set deals with Macrophage. Nature of the data set: Induction of NO production in murine macrophage. The data set is classed as functional, cell-based. Particulars: Mus musculus. In a few lines:
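Bone-marrow macrophages from six-week-old male C57BL/6 mice, differentiated 8 d in DMEM with 20% horse serum and 30% L929 supernatant. Then set to 700 000 cells/mL in DMEM with 5% FCS. Serially diluted compounds were incubated with cells in triplicate for 22 h at 37 °C, 8% CO₂. Supernatant nitrite measured by Griess reaction at 562 nm (reference 690 nm) against a standard curve. Reported as mean ± SD dose-response.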

Data set [4] deals with Oryctolagus cuniculus. Put plainly: Induction of pyrogenicity in rabbit assessed as increase in temperature at 0.01 mg/kg, iv. Type of data set: functional, organism-based. Set-up: dose 0.01 mg/kg. In a few lines: as §1
Data set [5] concerns Oryctolagus cuniculus. Put plainly: Induction of pyrogenicity in rabbit assessed as increase in temperature at 0.1 mg/kg, iv. Type of data set: functional, organism-based. Set-up: dose 0.1 mg/kg. In a few lines: as §1

≈ marks a conversion by molar mass, not a printed value. Calls of active or inactive are those of the source. The rule behind the calls is not given here.

Broadly, the EC50 is the concentration needed to bring the measured effect to its halfway point.

As for `CCCCCCCCCCCC(=O)O[C@H](CCCCCCCCCCC)CC(=O)NC(CCOP(=O)(O)O)C(=O)NCCC[C@H](COP(=O)(O)O)NC(=O)C[C@H](O)CCCCCCCCCCC` (mixture of isomers), the result in the data set on PBMC [1] was Active. For the same compound, the outcome in the data set on PBMC [2], in the data set on Oryctolagus cuniculus [3] and in the data set with Oryctolagus cuniculus [4] was inactive. For the same compound, the Activity in the data set with Limulus is 874 EU/ml. The EC50 in the data set with Macrophage turned out to be 0.083 µg/mL.

Take `CCCCCCCCCCCC(=O)O[C@H](CCCCCCCCCCC)CC(=O)N[C@@H](CCOP(=O)(O)O)C(=O)NCCC[C@H](COP(=O)(O)O)NC(=O)C[C@H](O)CCCCCCCCCCC`: in the data set on PBMC [1], the outcome was Active. Also, the outcome with PBMC [2] was inactive. The compound also came in with an Activity in the data set with Limulus of 240 EU/ml. In the data set on Macrophage, this compound came in with an EC50 of 0.15 µg/mL (≈ 0.148 µM).

With `CCCCCCCCCCCC(=O)O[C@H](CCCCCCCCCCC)CC(=O)N[C@@H](CCOP(=O)(O)O)C(=O)NCCC[C@H](CO)NC(=O)C[C@H](O)CCCCCCCCCCC`, the result with PBMC [1] was inactive. This compound also came in with an Activity in the data set with Limulus of 9320 EU/ml. In the data set with Macrophage, this compound gave an EC50 of 6.86 µg/mL (≈ 7.34 µM).

For the compound `CCCCCCCCCCCC(=O)O[C@H](CCCCCCCCCCC)CC(=O)N[C@H](CCOP(=O)(O)O)C(=O)NCCC[C@H](CO)NC(=O)C[C@H](O)CCCCCCCCCCC`, in the data set on PBMC [1], the result was inactive. For the same compound, the Activity with Limulus came out at 14257 EU/ml. In addition, the EC50 in the data set with Macrophage is 1.85 µg/mL (≈ 1.98 µM).

The compound `CCCCCCCCCCCC(=O)O[C@H](CCCCCCCCCCC)CC(=O)N[C@H]1[C@H](OC[C@H]2O[C@H](OP(=O)(O)O)[C@H](NC(=O)C[C@H](O)CCCCCCCCCCC)[C@@H](O)[C@@H]2O)O[C@H](CO)[C@@H](OP(=O)(O)O)[C@@H]1O` [DEFOSLIMOD] showed an EC50 in the data set with Macrophage of 0.025 µg/mL (≈ 0.022 µM).

On to `CCCCCCCCCCCC(=O)O[C@H](CCCCCCCCCCC)CC(=O)NC(CCOP(=O)(O)O)C(=O)NCCC[C@H](CO)NC(=O)C[C@H](O)CCCCCCCCCCC` (mixture of isomers), for which the result in the data set with PBMC [1], with Oryctolagus cuniculus [3] and in the data set with Oryctolagus cuniculus [4] was inactive. Also, in the data set with Limulus, the Activity is reported as 16238 EU/ml. For the same compound, the outcome in the data set on Oryctolagus cuniculus [5] was Active. In addition, a half-maximal response in the data set on Macrophage (EC50) required 3.53 µg/mL.

Take `CCCCCCCCCCCC(=O)O[C@H](CCCCCCCCCCC)CC(=O)N[C@H](CCOP(=O)(O)O)C(=O)NCCC[C@H](COP(=O)(O)O)NC(=O)C[C@H](O)CCCCCCCCCCC`: in the data set with PBMC [1], the outcome was Active. Also, in the data set on PBMC [2], the outcome was inactive. The same compound came in with an Activity with Limulus of 1072 EU/ml. The EC50 with Macrophage worked out at 0.55 µg/mL (≈ 0.542 µM).

The values are drawn from ChEMBL document CHEMBL1137398, “Synthesis and immunobiological activity of an original series of acyclic lipid a mimics based on a pseudodipeptide backbone” (J Med Chem, 2006).
